Laboratory results published in ChEMBL document CHEMBL1130826, “Novel constrained CCK-B dipeptoid antagonists derived from pipecolic acid” (Bioorg Med Chem Lett, 1998).

Tests used:
[1] = biological target: T1, Cholecystokinin receptor type A (Cavia porcellus, UniProt Q63931); experiment: Binding affinity against CCK-A receptor in guinea pig pancreatic membranes; format: cell membranes
T1 sequence (Q63931 whole entry): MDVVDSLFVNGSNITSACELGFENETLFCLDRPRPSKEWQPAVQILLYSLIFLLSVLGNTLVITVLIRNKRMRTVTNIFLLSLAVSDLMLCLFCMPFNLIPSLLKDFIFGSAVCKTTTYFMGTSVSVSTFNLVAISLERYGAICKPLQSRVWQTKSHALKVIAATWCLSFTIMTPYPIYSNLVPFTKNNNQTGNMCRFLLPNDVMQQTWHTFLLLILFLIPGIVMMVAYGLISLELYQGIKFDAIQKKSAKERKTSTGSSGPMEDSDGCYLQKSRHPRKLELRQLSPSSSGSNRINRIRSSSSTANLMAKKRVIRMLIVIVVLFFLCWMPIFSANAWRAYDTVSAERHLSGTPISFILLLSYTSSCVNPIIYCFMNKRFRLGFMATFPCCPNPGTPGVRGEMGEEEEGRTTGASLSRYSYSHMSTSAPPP
Procedure, shortened: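 Ki from displacement of [3H]pCCK8 bound to guinea-pig pancreatic membranes (CCK-A receptor).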

[2] = biological target: T2, Gastrin/cholecystokinin type B receptor (Rattus norvegicus, UniProt P30553); experiment: Capacity to inhibit [3H]-p CCK 8 binding to membrane preparations of CHO cells transfected with the rat CCK-B receptor; format: cell membranes
T2 sequence (P30553 whole entry): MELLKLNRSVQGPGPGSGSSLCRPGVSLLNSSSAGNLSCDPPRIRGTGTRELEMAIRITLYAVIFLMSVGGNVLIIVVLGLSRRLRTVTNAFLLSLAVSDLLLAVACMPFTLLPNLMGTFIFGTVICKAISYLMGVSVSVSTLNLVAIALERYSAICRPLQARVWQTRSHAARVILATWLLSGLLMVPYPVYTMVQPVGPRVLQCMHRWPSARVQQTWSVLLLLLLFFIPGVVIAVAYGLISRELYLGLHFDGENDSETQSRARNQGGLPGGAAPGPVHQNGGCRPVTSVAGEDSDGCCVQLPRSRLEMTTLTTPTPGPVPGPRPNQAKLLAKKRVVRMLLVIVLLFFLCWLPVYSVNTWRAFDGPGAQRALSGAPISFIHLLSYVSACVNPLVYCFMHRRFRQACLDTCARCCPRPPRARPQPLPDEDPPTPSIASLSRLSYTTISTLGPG
Procedure, shortened: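 Ki from displacement of [3H]pCCK8 bound to membranes of CHO cells stably transfected with the rat CCK-B receptor.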

[3] = biological target: T2, Gastrin/cholecystokinin type B receptor; experiment: Inhibitory activity against CCK-B receptor

Ki [1] | Ki [2] | IC50 [3] | Structure (SMILES)
– | 543 nM | – | C[C@](Cc1c[nH]c2ccccc12)(NC(=O)OC1C2CC3CC(C2)CC1C3)C(=O)N1CC[C@@H](Oc2ccc(Cl)cc2Cl)C[C@H]1C(=O)O (stereo partly drawn)
– | 1040 nM | – | CC(Cc1c[nH]c2ccccc12)(NC(=O)OC1C2CC3CC(C2)CC1C3)C(=O)N1CC[C@@H](Oc2ccc(Cl)cc2Cl)C[C@@H]1C(=O)O (single isomer, unassigned)
– | 791 nM | – | C[C@](Cc1c[nH]c2ccccc12)(NC(=O)OC1C2CC3CC(C2)CC1C3)C(=O)N1CC[C@H](Oc2ccc(Cl)cc2Cl)C[C@H]1C(=O)O (stereo partly drawn)
– | 896 nM | – | C[C@@](Cc1c[nH]c2ccccc12)(NC(=O)OC1C2CC3CC(C2)CC1C3)C(=O)N1CC[C@@H](Oc2ccc(Cl)cc2Cl)C[C@H]1C(=O)O (stereo partly drawn)
– | 789 nM | – | C[C@](Cc1c[nH]c2ccccc12)(NC(=O)OC1C2CC3CC(C2)CC1C3)C(=O)N1CC[C@@H](Oc2ccc(Cl)cc2Cl)C[C@@H]1C(=O)O (stereo partly drawn)

Further lines, the compound ahead of its results:

Structure (SMILES) | Ki [1] | Ki [2] | IC50 [3]
C[C@](Cc1c[nH]c2ccccc12)(NC(=O)OC1C2CC3CC(C2)CC1C3)C(=O)N(CCc1ccc(Cl)cc1)CC(=O)O (stereo partly drawn) | 1060 nM | – | –
C[C@](Cc1c[nH]c2ccccc12)(NC(=O)OC1C2CC3CC(C2)CC1C3)C(=O)N1CC[C@H](Oc2ccc(Cl)cc2Cl)C[C@@H]1C(=O)O (stereo partly drawn) | 3720 nM | 175 nM | –
C[C@@](Cc1c[nH]c2ccccc12)(NC(=O)OC1C2CC3CC(C2)CC1C3)C(=O)N1CC[C@H](Oc2ccc(Cl)cc2Cl)C[C@@H]1C(=O)O (stereo partly drawn) | – | 812 nM | –
C[C@](Cc1c[nH]c2ccccc12)(NC(=O)OC1C2CC3CC(C2)CC1C3)C(=O)N1C[C@H](Oc2ccc(F)cc2F)C[C@@H]1C(=O)O (stereo partly drawn) | – | 18.6 nM | 389 nM
C[C@@](Cc1c[nH]c2ccccc12)(NC(=O)OC1C2CC3CC(C2)CC1C3)C(=O)N1CC[C@H](Oc2ccc(Cl)cc2Cl)C[C@H]1C(=O)O (stereo partly drawn) | 1060 nM | 1680 nM | 217 nM
COC(=O)[C@H]1C[C@@H](Oc2ccc(Cl)cc2Cl)CCN1C(=O)[C@@](C)(Cc1c[nH]c2ccccc12)NC(=O)OC1C2CC3CC(C2)CC1C3 (stereo partly drawn) | – | 1540 nM | –
C[C@](Cc1c[nH]c2ccccc12)(NC(=O)OC1C2CC3CC(C2)CC1C3)C(=O)N1C[C@H](Oc2ccc(Cl)cc2Cl)C[C@@H]1C(=O)O (stereo partly drawn) | 751 nM | 15.3 nM | 37.4 nM
C[C@](Cc1c[nH]c2ccccc12)(NC(=O)OC1C2CC3CC(C2)CC1C3)C(=O)N1C[C@H](OCc2ccccc2)C[C@@H]1C(=O)O (stereo partly drawn) | – | 24 nM | –
CC(Cc1c[nH]c2ccccc12)(NC(=O)OC1[C@H]2C[C@@H]3C[C@@H](C[C@H]1C3)C2)C(=O)N1CCC(C(=O)c2ccccc2)CC1 (stereo partly drawn) | 1700 nM | 3400 nM | –
C[C@](Cc1c[nH]c2ccccc12)(NC(=O)OC1C2CC3CC(C2)CC1C3)C(=O)N1C[C@H](Oc2ccc([N+](=O)[O-])cc2)C[C@@H]1C(=O)O (stereo partly drawn) | – | 32.7 nM | 507 nM
